PAFAH2 FP inh = inhibitors of human PAFAH2; 0.99% of 340,000 active; inhibition, % at 3.39 µM; Q99487; recombinant PAFAH2, FP-rhodamine activity probe, fluorescence polarization;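 active means inhibition above the mean over all tested compounds plus 3 SD, cut at about 30% in these data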;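 further: inhibitors block probe labeling of enzyme so polarization drops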
Apaf1 inhib = human Apaf-1 inhibition | inhibition, % at 20 µM | AID 489030 | 0.71% of 330,000 active | reconstituted apoptosome caspase-3 activity, DEVD-Rh110 fluorescence; active means inhibition of at least 40% at 20 µM
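System: reconstituted apoptosome with Apaf-1, cytochrome c, caspase-9, procaspase-3, dATP; Signal: Rh110 fluorescence intensity; Schedule: 30 min compound preincubation, 50 min activation, room temperature; Reagent: cytochrome c trigger plus (Z-DEVD)2-Rh110 caspase-3 substrate.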
PAFAH1B3 inh = blocks human PAF acetylhydrolase 1B catalytic subunit 3 | recombinant PAFAH1B3, FP-rhodamine probe, fluorescence polarization | inhibition, % at 3.39 µM | 0.28% of 340,000 active | AID 492972;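 active means inhibition above the screen-wide average of all tested compounds plus 3 SD, cut at about 25% in these data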
Target sequence (Q15102 whole entry, looked up): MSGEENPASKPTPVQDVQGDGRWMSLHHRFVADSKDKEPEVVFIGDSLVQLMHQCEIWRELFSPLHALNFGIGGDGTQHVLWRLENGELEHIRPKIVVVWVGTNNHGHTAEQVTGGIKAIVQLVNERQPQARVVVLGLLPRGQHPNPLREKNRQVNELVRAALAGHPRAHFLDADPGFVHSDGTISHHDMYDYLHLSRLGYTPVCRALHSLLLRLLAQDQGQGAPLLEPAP
PAFAH1B2 inh = inhibitors of human PAFAH1B2; P68402; recombinant PAFAH1B2, FP-rhodamine activity probe, fluorescence polarization; inhibition, % at 3.39 µM; 1.2% of 340,000 active; AID 492953;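 active means inhibition above the mean of all tested compounds plus 3 SD, cut at about 24% in these data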
pPAFAH inh = pPAFAH (human) enzyme inhibition. inhibition, % at 3.39 µM. recombinant pPAFAH, FP-rhodamine probe fluorescence polarization. AID 463082. Q13093. 1.5% of 330,000 active;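 active means inhibition above the mean inhibition across the screen plus 3 SD, cut at about 25% in these data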;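 further: inhibitors block binding of the rhodamine activity-based probe so polarization drops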
Target sequence (Q13093 whole entry, looked up): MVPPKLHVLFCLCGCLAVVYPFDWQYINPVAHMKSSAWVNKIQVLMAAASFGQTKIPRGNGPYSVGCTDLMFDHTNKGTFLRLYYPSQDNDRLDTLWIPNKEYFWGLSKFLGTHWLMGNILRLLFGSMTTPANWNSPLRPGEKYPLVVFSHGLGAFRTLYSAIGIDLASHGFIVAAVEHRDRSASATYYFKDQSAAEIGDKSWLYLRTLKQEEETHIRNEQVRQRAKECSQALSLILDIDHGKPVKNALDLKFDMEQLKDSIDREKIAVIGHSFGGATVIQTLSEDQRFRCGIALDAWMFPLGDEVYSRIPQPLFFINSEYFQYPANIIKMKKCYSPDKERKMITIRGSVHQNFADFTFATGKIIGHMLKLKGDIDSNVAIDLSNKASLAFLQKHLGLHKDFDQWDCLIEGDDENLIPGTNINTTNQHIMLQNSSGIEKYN
PAFAH1B3 conf FP = PAFAH1B3 (human) inhibition, confirmed; AID 493032; shares compounds with PAFAH1B3 inh; inhibition, % at 3.39 µM; 30% of 390 active; recombinant PAFAH1B3, FP-Rh activity-based probe, fluorescence polarization;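 active means average inhibition over triplicate runs above the hit cutoff set in the earlier primary screen, cut at about 25% in these data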
Hits are given with their value; i = inactive; nt = no result shown. Compounds with a hit are over-represented: about 3.1% of the library has one in this group of screens.

SMILES | PAFAH2 FP inh | Apaf1 inhib | PAFAH1B3 inh | PAFAH1B2 inh | pPAFAH inh | PAFAH1B3 conf FP
CCOC(=O)C1CCN(c2nc(N)c3c(N)nc(SCC(=O)O)cc3c2C#N)CC1 | i | nt | 37 | i | nt | i
COC(=O)c1cc2c(n1S(=O)(=O)c1ccc(C)cc1)C(=O)C(=O)c1[nH]cc(C(=O)OCc3ccccc3)c1-2 | i | nt | 39 | i | nt | 34
Cc1cc(NC(=O)CCC(=O)N(CC(=O)NCC2CCCO2)c2ccc(F)c(Cl)c2)no1 (stereo not drawn) | i | i | i | i | i | nt
COc1cc(NCCCCCCN)c2ncccc2c1OC | i | nt | 57 | i | nt | i
Cc1[nH]c(C)c(S(=O)(=O)N2CCCCC2C)c1C(=O)N1CCCC1 (stereo not drawn) | i | i | i | i | i | nt
CCOC(=O)c1c(C)oc2c1c(C=NCCO)c(O)c1ccccc12 | i | nt | 30 | i | nt | i
O=C(O)c1ccc(Nc2nc(-c3ccc([N+](=O)[O-])cc3)nc3ccccc23)cc1 | i | i | 26 | i | nt | i
CN(c1ccc(C(=O)N/N=C/c2cccc([N+](=O)[O-])c2)cc1)S(=O)(=O)c1ccccc1 | i | i | i | i | i | nt
Cc1[nH]n(-c2ccccc2)c(=O)c1N=Nc1c(O)cc(S(=O)(=O)N(C)C)c2ccccc12 | i | i | 27 | i | i | i
C/C(=N/Nc1ccc(C(=O)O)cc1)c1ccc2c(c1)Nc1ccccc1S2 | i | nt | 26 | i | nt | i
C[C@@H]1CN([C@@H](C)CO)C(=O)Cc2cc(NS(=O)(=O)c3cn(C)cn3)ccc2O[C@@H]1CN(C)C(=O)Nc1ccccc1 | i | i | 26 | i | i | i
Cc1c(N=C2C=CC(=O)c3ccccc32)c(=O)n(-c2ccccc2)n1C | i | nt | 47 | i | nt | 37
COc1ccc(/C(N)=N/OC(=O)CC2CCCCC2)cc1 | i | i | i | i | i | nt
CC(=O)c1sc(C(C)(C)C)cc1NC(=O)/C=C/C(=O)O | i | i | 44 | i | i | 35
COc1ccc(S(=O)(=O)NCc2ccco2)cc1NC(=O)c1ccccc1 | i | i | i | i | i | nt
Cc1ccc(-n2c(C)cc(C(=O)NS(=O)(=O)c3ccc(C)cc3)c2C)cc1 | i | i | 52 | i | i | 36
COc1ccc(CC(=O)OCC(=O)Nc2ccc(Br)cc2)cc1 | i | i | i | i | i | nt
CC(C)(C)c1nnc2sc(SCC(=O)c3ccc(Cl)cc3)nn2c1=O | i | i | 27 | i | i | i
C=CCSc1nc2sc3c(c2c(=O)n1-c1ccc(C)cc1)CCN(C)C3 | i | i | i | i | nt | nt
Cc1cccc(C)c1NC(=O)CN(C)CC(=O)c1c(N)n(Cc2ccccc2)c(=O)n(C)c1=O | i | i | i | i | i | nt
CCOc1ccccc1/C=C/c1nc2ccccc2[nH]c1=O | i | i | 28 | i | nt | i
C=CCN(C)NC(=S)Nc1ccccc1 | i | i | 42 | i | i | i
COc1cc2c(cc1OC)CN(C(=O)/C=C/c1cc(OC)c(OC)c(OC)c1)CC2 | i | i | 30 | i | i | i
O=C(CCN=C1NS(=O)(=O)c2ccccc21)OCc1nnc(-c2ccc([N+](=O)[O-])cc2)o1 | i | i | i | i | i | nt
COc1ccc(NS(=O)(=O)c2cccc(C(=O)NCC(c3ccco3)N3CCCC3)c2)cc1 (stereo not drawn) | i | i | i | i | i | nt
SMILES | PAFAH2 FP inh | Apaf1 inhib | PAFAH1B3 inh | PAFAH1B2 inh | pPAFAH inh | PAFAH1B3 conf FP
CC1CC(C)CN(C(=O)COC(=O)COc2ccc(C#N)cc2)C1 (stereo not drawn) | i | i | i | i | i | nt
CCC[C@H]1NC(=O)[C@H](C)N(C)C(=O)C(C)(C)C(=O)C(C)NC(=O)[C@H](Cc2ccc(OC)cc2)N(C)C(=O)[C@H](C(C)C)N(C)C(=O)CNC(=O)[C@H](CC(C)C)N(C)C(=O)CNC(=O)[C@H]([C@@H](C)CC)OC(=O)[C@H]1C (stereo partly drawn) | nt | i | nt | nt | i | nt
Cc1c(C(=O)N2CCN(S(=O)(=O)c3cc(F)ccc3F)CC2)oc2ccccc12 | i | i | i | i | i | nt
COC(=O)c1cc(S(=O)(=O)N2CCCCC2)c[nH]1 | i | i | i | i | i | nt
CC(=O)c1c(C)oc2c1C(=O)c1ccccc1C2=O | i | nt | 28 | i | i | i
CN=c1sc2c(n1C)C(=O)c1ccccc1C2=O | i | nt | 42 | i | nt | 29
COc1cc(/C=C2\SC(=S)NC2=O)ccc1OS(=O)(=O)c1ccccc1 | nt | i | nt | nt | i | nt
CCOc1ccc(S(=O)(=O)N2CCOCC2)cc1NC(=O)C1CSC2(C)CCC(=O)N12 (stereo not drawn) | i | i | i | i | i | nt
Cc1cc(C)nc(N2CCC(C(=O)Nc3ccc(Oc4ccccc4)cc3)CC2)n1 | i | i | 108 | i | i | i
COc1cc(C(=O)N/N=C/c2cn(Cc3cccc(F)c3)c3ccccc23)ccc1O | i | i | 34 | i | nt | i
C[C@H](CO)N1C[C@H](C)[C@H](CN(C)S(=O)(=O)c2cccs2)Oc2ccc(NC(=O)Nc3ccc4c(c3)OCO4)cc2CC1=O | i | i | 28 | i | i | i
Cc1ccc(C(=O)NCCc2nnc3ccc(NCc4ccc5c(c4)OCO5)nn23)cc1 | i | i | i | i | i | nt
O=C(Cn1ncc(Cl)c(Cl)c1=O)N1CCc2ccccc21 | i | nt | 28 | i | nt | i
COc1cc(C(=O)NC(C)c2ccccc2)ccc1OCC(=O)N1CCOCC1 (stereo not drawn) | i | i | i | i | i | nt
COc1cc(C(=O)c2nccc3cc(OC)c(OC)cc23)c([N+](=O)[O-])cc1OC | i | i | 40 | i | i | i
O=[N+]([O-])c1ccc(O)c(C=Nc2ccc3nc(-c4ccccc4)[nH]c3c2)c1 | i | i | i | i | i | nt
COc1ccc(/C=N/NC(=O)c2cc(O)c(O)c(O)c2)cc1Cn1cc([N+](=O)[O-])cn1 | i | nt | 39 | i | nt | i
CC(OC(=O)c1ccc(-c2ccc(O)cc2)cc1)C(=O)NC1CCCCC1C (stereo not drawn) | i | i | i | i | i | nt
Cc1cccc(C)c1NC(=O)COC(=O)Cc1ccsc1 | i | i | i | i | i | nt
Cc1ccc(S(=O)(=O)N2CCOCC2)cc1C(=O)NC1CCCCCC1 | i | i | i | i | i | nt
COc1cccc(N=Nc2c(N)[nH]n3c(=O)cc(-c4ccccc4)nc23)c1 | i | i | i | i | i | nt
CCN(CC)c1ccc(S(=O)(=O)N2CCOCC2)cc1NC(=O)COC(=O)COc1ccccc1C | i | i | i | i | i | nt
Cc1[nH]c2ccccc2c1CCNC(=O)c1ccc2c(c1[N+](=O)[O-])C(=O)c1ccccc1C2=O | i | i | 44 | i | i | 67
Cc1cc(C)cc(C(=O)NC(CC(N)=O)c2ccc(N3CCCCCC3)c([N+](=O)[O-])c2)c1 (stereo not drawn) | i | i | i | i | i | nt
COC(=O)c1ccc(COC(=O)c2ccc(CS(=O)(=O)c3ccc(C)cc3)cc2)cc1 | i | i | i | i | i | nt
NC(=S)NN=C1c2ccccc2-c2c(F)c(F)c(F)c(F)c21 | i | nt | 51 | i | nt | 46
Cc1cc(C(=O)O)cc(S(=O)(=O)Nc2ccccc2C(=O)NC(C)c2ccccc2)c1C (stereo not drawn) | i | i | i | i | i | nt
CCOc1ccc2c(c1)c1nnc(SCC(=O)NC3CC3)nc1n2C | i | i | i | i | i | nt
O=Cc1ccc(O)c2ncccc12 | i | i | 29 | i | nt | i
CCOC(=O)N1CCN(C(=O)CN(C)S(=O)(=O)c2ccc(Cl)cc2)CC1 | i | i | i | i | i | nt

Assay outcomes (PubChem BioAssay)
